Results taken from ChEMBL document CHEMBL4602720, “Degradation versus Inhibition: Development of Proteolysis-Targeting Chimeras for Overcoming Statin-Induced Compensatory Upregulation of 3-Hydroxy-3-methylglutaryl Coenzyme A Reductase” (J Med Chem, 2020).
Calls of active or inactive are those of the source. The calls are words filed in the database; no cut-off is given here.

How the values were obtained:
[1] = target: T1, Protein cereblon/3-hydroxy-3-methylglutaryl-coenzyme A reductase (Cricetulus griseus) (UniProt P00347+G3H338); test: Protac activity at CRBN/HMGCR in Insig-1/Insig-2 deficient Chinese hamster SRD15 cells assessed as induction of HMGCR degradation at 0.01 to 1 uM after 16 hrs by immunoblotting analysis
Outline: (§1)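 SRD15 cells treated with compound at varying concentrations for 16 h, final DMSO ≤0.1%; RIPA lysates (Lowry protein) immunoblotted for HMGCR, densitometry normalized to actin, DMSO set to 1; DC50 = concentration giving 50% loss versus DMSO, fitted to dose-response curve, mean of 3 independent experiments.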

[2] = target: T2, Protein cereblon/3-hydroxy-3-methylglutaryl-coenzyme A reductase (Cricetulus griseus, UniProt P00347+G3H338); test: Protac activity at CRBN/HMGCR in Insig-1/Insig-2 deficient Chinese hamster SRD15 cells assessed as induction of HMGCR degradation after 16 hrs by immunoblotting analysis; outline: as §1
T2 sequence (P00347 whole entry): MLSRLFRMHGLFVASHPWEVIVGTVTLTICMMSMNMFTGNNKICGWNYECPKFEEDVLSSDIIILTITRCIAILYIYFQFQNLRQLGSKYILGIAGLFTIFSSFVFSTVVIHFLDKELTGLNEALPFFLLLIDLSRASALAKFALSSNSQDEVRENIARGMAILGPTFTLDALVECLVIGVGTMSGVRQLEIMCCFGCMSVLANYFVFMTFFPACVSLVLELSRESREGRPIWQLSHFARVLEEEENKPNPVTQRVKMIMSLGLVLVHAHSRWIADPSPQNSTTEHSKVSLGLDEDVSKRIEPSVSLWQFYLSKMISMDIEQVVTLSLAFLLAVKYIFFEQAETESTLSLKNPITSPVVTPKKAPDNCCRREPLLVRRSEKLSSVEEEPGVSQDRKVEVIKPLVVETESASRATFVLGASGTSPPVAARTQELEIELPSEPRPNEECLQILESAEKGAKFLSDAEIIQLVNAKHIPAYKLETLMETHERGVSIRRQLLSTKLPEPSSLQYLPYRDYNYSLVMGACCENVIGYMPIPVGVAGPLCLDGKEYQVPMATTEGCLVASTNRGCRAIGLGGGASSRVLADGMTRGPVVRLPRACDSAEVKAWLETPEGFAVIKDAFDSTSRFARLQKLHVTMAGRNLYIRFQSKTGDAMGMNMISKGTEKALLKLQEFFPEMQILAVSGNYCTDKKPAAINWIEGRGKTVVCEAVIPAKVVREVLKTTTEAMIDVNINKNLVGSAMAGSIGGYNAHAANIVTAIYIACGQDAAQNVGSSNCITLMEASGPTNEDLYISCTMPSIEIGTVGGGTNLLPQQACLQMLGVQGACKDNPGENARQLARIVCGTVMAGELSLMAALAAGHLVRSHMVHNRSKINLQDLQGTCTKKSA
T2 sequence (G3H338 whole entry): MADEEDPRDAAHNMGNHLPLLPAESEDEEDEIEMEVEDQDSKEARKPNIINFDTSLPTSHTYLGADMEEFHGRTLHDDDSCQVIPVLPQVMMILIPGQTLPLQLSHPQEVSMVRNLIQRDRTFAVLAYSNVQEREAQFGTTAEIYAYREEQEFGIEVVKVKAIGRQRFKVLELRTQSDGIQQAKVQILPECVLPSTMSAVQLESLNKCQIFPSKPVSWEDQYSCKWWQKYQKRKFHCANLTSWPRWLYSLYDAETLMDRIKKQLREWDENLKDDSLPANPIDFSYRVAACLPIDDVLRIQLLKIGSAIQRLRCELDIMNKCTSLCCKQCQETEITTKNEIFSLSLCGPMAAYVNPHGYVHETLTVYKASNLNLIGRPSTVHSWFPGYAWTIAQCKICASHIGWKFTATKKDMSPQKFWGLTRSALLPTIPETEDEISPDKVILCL

[3] = target: T1, Protein cereblon/3-hydroxy-3-methylglutaryl-coenzyme A reductase (Cricetulus griseus); test: Protac activity at CRBN/HMGCR in Insig-1/Insig-2 deficient Chinese hamster SRD15 cells assessed as induction of HMGCR degradation at 3 uM after 16 hrs by immunoblotting analysis; outline: as §1
[4] = target: T3, Sterol regulatory element-binding protein 2 (Mus musculus) (UniProt Q3U1N2); test: Activation of SREBP2 pathway in mouse primary hepatocytes assessed as increase in LDLR mRNA expression at 0.01 to 1 uM afer 16 hrs by quantitative real-time PCR analysis; assay type: cell-based
T3 sequence (whole entry): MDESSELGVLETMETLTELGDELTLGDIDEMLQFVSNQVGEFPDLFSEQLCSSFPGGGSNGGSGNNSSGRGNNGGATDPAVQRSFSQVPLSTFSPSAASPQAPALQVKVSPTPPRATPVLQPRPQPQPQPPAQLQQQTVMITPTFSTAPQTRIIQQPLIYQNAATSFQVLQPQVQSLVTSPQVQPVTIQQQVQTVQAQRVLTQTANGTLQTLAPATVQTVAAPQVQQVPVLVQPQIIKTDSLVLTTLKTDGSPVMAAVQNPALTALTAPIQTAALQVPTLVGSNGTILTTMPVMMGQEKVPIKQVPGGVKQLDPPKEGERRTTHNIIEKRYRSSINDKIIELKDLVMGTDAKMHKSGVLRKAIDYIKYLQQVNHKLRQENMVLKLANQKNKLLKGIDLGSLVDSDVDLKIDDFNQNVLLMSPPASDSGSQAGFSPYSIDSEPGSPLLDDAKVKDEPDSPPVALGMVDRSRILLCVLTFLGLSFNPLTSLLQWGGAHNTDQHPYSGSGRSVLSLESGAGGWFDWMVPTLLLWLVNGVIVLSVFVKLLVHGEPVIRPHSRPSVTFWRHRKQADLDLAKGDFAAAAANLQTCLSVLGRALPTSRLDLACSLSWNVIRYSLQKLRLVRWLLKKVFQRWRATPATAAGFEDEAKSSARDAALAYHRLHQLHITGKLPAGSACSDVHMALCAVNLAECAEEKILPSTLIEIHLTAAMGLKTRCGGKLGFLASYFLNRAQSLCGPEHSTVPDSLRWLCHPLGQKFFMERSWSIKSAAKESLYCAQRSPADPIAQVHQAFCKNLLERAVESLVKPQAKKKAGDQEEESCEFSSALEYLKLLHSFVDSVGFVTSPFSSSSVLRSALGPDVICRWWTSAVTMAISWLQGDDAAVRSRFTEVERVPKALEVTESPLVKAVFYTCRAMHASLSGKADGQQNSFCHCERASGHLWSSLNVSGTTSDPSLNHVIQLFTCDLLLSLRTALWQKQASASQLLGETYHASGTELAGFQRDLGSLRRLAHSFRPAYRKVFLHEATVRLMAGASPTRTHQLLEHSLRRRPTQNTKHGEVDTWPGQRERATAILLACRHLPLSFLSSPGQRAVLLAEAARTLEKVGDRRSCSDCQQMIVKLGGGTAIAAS

[5] = target: T3, Sterol regulatory element-binding protein 2 (Mus musculus); test: Activation of SREBP2 pathway in mouse primary hepatocytes assessed as increase in HMGCR mRNA expression at 0.01 to 1 uM afer 16 hrs by quantitative real-time PCR analysis; assay type: cell-based
[6] = target: T4, Thioredoxin domain-containing protein 11 (Homo sapiens) (UniProt Q6PKC3); test: Activation of TXNDC11 (unknown origin)
T4 sequence (whole entry): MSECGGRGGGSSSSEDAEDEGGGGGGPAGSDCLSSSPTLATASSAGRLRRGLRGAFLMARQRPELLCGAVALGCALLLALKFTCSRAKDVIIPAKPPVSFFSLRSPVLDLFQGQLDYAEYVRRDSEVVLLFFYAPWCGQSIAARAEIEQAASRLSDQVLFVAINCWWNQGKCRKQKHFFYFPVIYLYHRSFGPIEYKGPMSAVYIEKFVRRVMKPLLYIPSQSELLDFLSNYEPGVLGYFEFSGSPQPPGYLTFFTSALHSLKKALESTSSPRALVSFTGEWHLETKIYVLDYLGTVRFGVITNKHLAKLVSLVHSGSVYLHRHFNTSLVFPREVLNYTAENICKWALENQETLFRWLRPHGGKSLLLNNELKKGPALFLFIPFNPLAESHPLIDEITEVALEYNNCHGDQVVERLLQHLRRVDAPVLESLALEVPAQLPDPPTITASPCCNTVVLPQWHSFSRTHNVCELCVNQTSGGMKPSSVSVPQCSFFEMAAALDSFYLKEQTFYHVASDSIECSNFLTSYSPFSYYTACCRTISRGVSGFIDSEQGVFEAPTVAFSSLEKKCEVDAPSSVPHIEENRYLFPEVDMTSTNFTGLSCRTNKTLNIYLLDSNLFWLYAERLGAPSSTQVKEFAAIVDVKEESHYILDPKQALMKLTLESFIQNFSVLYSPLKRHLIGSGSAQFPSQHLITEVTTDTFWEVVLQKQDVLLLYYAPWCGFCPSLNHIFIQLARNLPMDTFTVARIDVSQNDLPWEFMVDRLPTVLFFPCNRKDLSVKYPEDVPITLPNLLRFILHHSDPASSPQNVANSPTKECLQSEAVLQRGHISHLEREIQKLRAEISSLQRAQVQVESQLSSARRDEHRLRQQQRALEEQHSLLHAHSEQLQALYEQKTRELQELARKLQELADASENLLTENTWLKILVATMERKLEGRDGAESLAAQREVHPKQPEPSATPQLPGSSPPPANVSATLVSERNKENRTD

Huh-7 = test: Inhibition of cholesterol biosynthesis in human HuH7 cells preincubated for 14 hrs and followed by addition of 14C-acetate and measured after 2 hrs by TL method; assay type: functional, cell-based
Outline: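 Sterol-depleted Huh7 cells (Medium B plus 5% lipoprotein-deficient serum) treated at varying concentrations for 14 h, pulse-labelled with ¹⁴C-acetate 1 μCi/μL for 2 h, washed, lysed in 0.1 M NaOH; lipids separated by TLC, ¹⁴C-cholesterol read by phosphorimager, DMSO set to 1.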

| Activity [1] | DC50 [2] [µM] | Activity [4] | Activity [5] | SMILES | also measured |
| --- | --- | --- | --- | --- | --- |
| inactive | – | – | – | C#CCCCOc1cccc(-c2c(C(=O)Nc3ccccc3)c(C(C)C)n(CC[C@@H](O)C[C@@H](O)CC(=O)O)c2-c2ccc(F)cc2)c1 | – |
| inactive | – | – | – | C#CCOc1cccc(-c2c(C(=O)Nc3ccccc3)c(C(C)C)n(CC[C@@H](O)C[C@@H](O)CC(=O)O)c2-c2ccc(F)cc2)c1 | – |
| – | 0.3 | – | – | CC(C)c1c(C(=O)Nc2ccccc2)c(-c2cccc(OCCCc3cn(CCOCCOCCOCCOCCNc4ccc5c(c4)C(=O)N(C4CCC(=O)NC4=O)C5=O)nn3)c2)c(-c2ccc(F)cc2)n1CC[C@@H](O)C[C@@H](O)CC(=O)O (stereo partly specified) | Activity [3]: inactive |
| – | 0.4 | Active | Active | CC(C)c1c(C(=O)Nc2ccccc2)c(-c2cccc(OCCCc3cn(CCCCCCNc4cccc5c4C(=O)N(C4CCC(=O)NC4=O)C5=O)nn3)c2)c(-c2ccc(F)cc2)n1CC[C@@H](O)C[C@@H](O)CC(=O)O (stereo partly specified) | – |
| – | – | – | – | CC(C)c1c(C(=O)Nc2ccccc2)c(-c2ccccc2)c(-c2ccc(F)cc2)n1CC[C@@H](O)C[C@@H](O)CC(=O)O | fold change (FC) [6]: 108; inhibition (Huh-7): Active |
| inactive | – | – | – | C#CCCCCOc1cccc(-c2c(C(=O)Nc3ccccc3)c(C(C)C)n(CC[C@@H](O)C[C@@H](O)CC(=O)O)c2-c2ccc(F)cc2)c1 | – |
| – | 0.4 | Active | Active | CC(C)c1c(C(=O)Nc2ccccc2)c(-c2cccc(OCCCCCc3cn(CCCCCCCNc4cccc5c4C(=O)N(C4CCC(=O)NC4=O)C5=O)nn3)c2)c(-c2ccc(F)cc2)n1CC[C@@H](O)C[C@@H](O)CC(=O)O (stereo partly specified) | – |
| inactive | – | – | – | C#CCCCCCOc1cccc(-c2c(C(=O)Nc3ccccc3)c(C(C)C)n(CC[C@@H](O)C[C@@H](O)CC(=O)O)c2-c2ccc(F)cc2)c1 | – |
| – | 0.3 | Active | Active | CC(C)c1c(C(=O)Nc2ccccc2)c(-c2cccc(OCCCCc3cn(CCCCCCCNc4cccc5c4C(=O)N(C4CCC(=O)NC4=O)C5=O)nn3)c2)c(-c2ccc(F)cc2)n1CC[C@@H](O)C[C@@H](O)CC(=O)O (stereo partly specified) | – |
| – | 0.2 | Active | Active | CC(C)c1c(C(=O)Nc2ccccc2)c(-c2cccc(OCCCc3cn(CCCCCCCNc4cccc5c4C(=O)N(C4CCC(=O)NC4=O)C5=O)nn3)c2)c(-c2ccc(F)cc2)n1CC[C@@H](O)C[C@@H](O)CC(=O)O (stereo partly specified) | – |
| – | 0.3 | – | – | CC(C)c1c(C(=O)Nc2ccccc2)c(-c2cccc(OCCCc3cn(CCCCCOCC#Cc4cccc5c4CN(C4CCC(=O)NC4=O)C5=O)nn3)c2)c(-c2ccc(F)cc2)n1CC[C@@H](O)C[C@@H](O)CC(=O)O (stereo partly specified) | – |
